The source of these data is article PMC3350218 (Journal of Medicinal Chemistry, 2012).

One data set deals with P. falciparum strain W2. Briefly: Antiplasmodial proliferation inhibition assay, 384-well, SYBR Green. Type of data set: cell-based, Plasmodium falciparum. Put shortly: (§1)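 P. falciparum was grown in O+ erythrocytes and tested in serum-free medium with 0.5% Albumax II. Test compound ran as a 12-point half-log series, top final 10 μM, at 0.3% parasitemia and 2.5% hematocrit, 72 h, 37 °C, low-oxygen gas. Saponin/Triton lysis buffer with SYBR Green was added (24 h, 25 °C), then fluorescence read at 485/530 nm. […] EC50 came from logistic fit, with at least duplicate plates.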

A short description of data set [1]: Caco-2 permeability assay. The data set is classed as in vitro ADME. The following applies: human, Caco-2.
A short description of data set [2]: Rat full PK / dose escalation PK. The data set is classed as in vivo. The conditions noted are these: rat PO, 30 mg/kg vs 10 mg/kg.
The next data set deals with Plasmodium berghei. Briefly: Plasmodium berghei mouse survival model. The following applies: for survival (average lifespan after infection): untreated control 6–7 days. Type of data set: in vivo, Plasmodium berghei (NMRI mice). The method, boiled down: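 Female NMRI mice (20–22 g), three per group, were infected IV on day 0 with 2 × 10^7 P. berghei GFP ANKA-parasitised erythrocytes. Test compound in 75% PEG300/25% D5W was given orally at 10 mL/kg, either once at 24 h or daily at 24, 48 and 72 h. Parasitemia was measured by flow cytometry at 72 h or 96 h, as % reduction versus untreated controls. Survival was followed to day 30, and cure meant parasite-free survival to day 30.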

A further data set concerns Caco-2. The data set can be described thus: Caco-2 permeability assay. The conditions noted are these: for Caco-2 A–B: apical to basolateral; for Caco-2 B–A: basolateral to apical. Type of data set: in vitro ADME.
Data set [3] in a line: In vivo pharmacokinetics in mice. The following applies: mouse, plasma.
The next data set in a line: Rat snapshot PK. Type of data set: in vivo.
For another data set, the system named is P. falciparum. The data set can be described thus: Antiplasmodial activity as quoted in text. Type of data set: cell-based, Plasmodium falciparum. The conditions noted are these: for EC50: Plasmodium falciparum, read-out: antiplasmodial activity EC50; for loss/decrease of potency: relative to parent compound (17: 8-methyl; 32: lactam vs 31); for improvement in potency: on 8,8-dimethyl substitution (33 vs 32; 35 vs 31). Put shortly:
as §1

The nature of data set [4]: Metabolic stability in mouse liver microsomes. The data set is classed as in vitro ADME. The conditions noted are these: Table 2.
The subject of the next data set is P. falciparum strain 3D7. Briefly: Antiplasmodial proliferation inhibition assay, 384-well, SYBR Green. The conditions noted are these: Plasmodium falciparum, 3D7, read-out: P. falciparum strain EC50 3D7. Type of data set: cell-based. The method, boiled down:
as §1

A short description of a further data set: PAMPA assay. The conditions noted are these: Table 3. The data set is classed as in vitro ADME. For orientation: The PAMPA barrier holds no transporters, so it reflects passive diffusion.
[5] abbreviates: read-out: P. falciparum strain EC50 W2, Table 1, means of two experiments, 72 h incubation.
Where [6] appears, read: Wistar, rat, plasma, po, 20 mg/kg.

Like-named read-outs stand apart in the source and are kept apart here.

With “2-Amino-1-(3-(4-chloro-3-fluorophenylamino)-2-(4-fluorophenyl)-8,8-dimethyl-5,6-dihydroimidazo[1,2-a]pyrazin-7(8H)-yl)ethanone [Compound 21]”, the 50% effective concentration (EC50) – broadly, the midpoint of the concentration-response curve – with P. falciparum strain W2 (setting [5]) is 24 ± 1 nM.
Take `NCC(=O)N1CCn2c(nc(-c3ccc(F)cc3)c2Nc2ccc(F)cc2)C1` [Compound 15]: in data set [1], the Papp A→B (as a rule, the apparent permeability from the apical to the basolateral side of a cell layer) amounted to 0.7 ×10⁻⁶ cm/s and the Papp B→A (commonly how fast a substance crosses the layer from the basolateral side) is 2.55 ×10⁻⁶ cm/s.
In the case of `CC1(C)c2nc(-c3ccc(F)cc3)c(Nc3ccc(F)cc3)n2CCN1C(=O)CN` [Compound 22, 2-Amino-1-(2-(4-fluorophenyl)-3-(4-fluorophenylamino)-8,8-dimethyl-5,6-dihydroimidazo[1,2-a]pyrazin-7(8H)-yl)ethanone], in data set [2], the “increase in AUC” value was 7 fold and the increase in bioavailability was determined as 2 fold. In addition, the “activity (average parasitemia reduction)” value in the data set with Plasmodium berghei (1 × 30 mg/kg oral, 30 mg/kg) is reported as above 99%. In the data set with Plasmodium berghei (compound 22 vs compound 1), the “efficacy of substituted vs unsubstituted piperazine core (ED99)” value is recorded as around 10 fold. Also, in the data set with Caco-2, the “Caco-2 A–B” value was 1.26 cm/s ×10^6 and the “Caco-2 B–A” value is listed as 2.99 cm/s ×10^6. The Cmax (as a rule, the maximum level reached in the sampled fluid or tissue) in [3] (oral, 2 mg/kg) was around 75 nM.
Turning to `CC1(C)c2nc(-c3ccc(F)cc3)c(Nc3ccc(F)c(F)c3)n2CCN1C(=O)CN` [Compound 24, 2-Amino-1-(3-((3,4-difluorophenyl)amino)-2-(4-fluorophenyl)-8,8-dimethyl-5,6-dihydroimidazo[1,2-a]pyrazin-7(8H)-yl)ethanone], the “activity (average parasitemia reduction)” value with Plasmodium berghei (1 × 30 mg/kg oral, 30 mg/kg) is recorded as above 99%. For the same molecule, in the data set on Caco-2, the “Caco-2 A–B” value is reported as 0.61 cm/s ×10^6 and the “Caco-2 B–A” value was determined as 1.3 cm/s ×10^6.
In [1], `CC(C)(N)C(=O)N1CCn2c(nc(-c3ccc(F)cc3)c2Nc2ccc(F)cc2)C1` [Compound 27, 2-Amino-1-(2-(4-fluorophenyl)-3-((4-fluorophenyl)amino)-5,6-dihydroimidazo[1,2-a]pyrazin-7(8H)-yl)-2-methylpropan-1-one] had an apparent permeability from apical to basolateral (Papp A→B) of 3.05 ×10⁻⁶ cm/s and an apparent permeability from basolateral to apical (Papp B→A) of 8.38 ×10⁻⁶ cm/s.
Consider `CC(C)(N)C(=O)N1CCn2c(nc(-c3ccc(F)cc3)c2Nc2ccc(F)cc2)C1(C)C` [Compound 28, 2-Amino-1-(2-(4-fluorophenyl)-3-(4-fluorophenylamino)-8,8-dimethyl-5,6-dihydroimidazo[1,2-a]pyrazin-7(8H)-yl)-2-methylpropan-1-one], for which, in the data set on Caco-2, the “Caco-2 A–B” value is on record as 1.2 cm/s ×10^6 and the “Caco-2 B–A” value came to 0.97 cm/s ×10^6.
For `Cc1ccc(Nc2c(-c3ccc(F)cc3)nc3n2CCN(C(=O)C(C)(C)N)C3(C)C)cc1` [Compound 29, 2-Amino-1-(2-(4-fluorophenyl)-8,8-dimethyl-3-(p-tolylamino)-5,6-dihydroimidazo[1,2-a]pyrazin-7(8H)-yl)-2-methylpropan-1-one], the “in vivo exposure in rat” value in “Rat snapshot PK” (oral, rat snapshot PK) is “did not exhibit any in vivo exposure”. In the data set on Plasmodium berghei (1 × 30 mg/kg oral, 30 mg/kg), the “activity (average parasitemia reduction)” value is on record as above 99%. The “survival (average lifespan after infection)” value (shortened to “survival”) with Plasmodium berghei (3 × 30 mg/kg oral) is 18.0 days. Moreover, in the data set on Caco-2, the “Caco-2 A–B” value was determined as 3.5 cm/s ×10^6 and the “Caco-2 B–A” value turned out to be 2.37 cm/s ×10^6.
As for `Cc1ccc(Nc2c(-c3ccc(F)cc3)nc3n2CCNC3)cc1` [Compound 31, 2-(4-Fluorophenyl)-N-(p-tolyl)-5,6,7,8-tetrahydroimidazo[1,2-a]pyrazin-3-amine], the EC50 in the data set with P. falciparum was in the range of 160 to 400 nM. Moreover, in the data set with Caco-2, the “Caco-2 A–B” value was 8.2 cm/s ×10^6 and the “Caco-2 B–A” value was 2.36 cm/s ×10^6.
On to `Cc1ccc(Nc2c(-c3ccc(F)cc3)nc3n2CC(=O)NC3)cc1` [Compound 32, 2-(4-Fluorophenyl)-3-(p-tolylamino)-7,8-dihydroimidazo[1,2-a]pyrazin-6(5H)-one], for which, in the data set on P. falciparum, the loss/decrease of potency is around 7 fold. Further, in the data set with Caco-2, the “Caco-2 A–B” value is given as 15 cm/s ×10^6 and the “Caco-2 B–A” value stood at 14.37 cm/s ×10^6.
`Cc1ccc(Nc2c(-c3ccc(F)cc3)nc3n2CC(=O)NC3(C)C)cc1` [Compound 33, 2-(4-Fluorophenyl)-8,8-dimethyl-3-(p-tolylamino)-7,8-dihydroimidazo[1,2-a]pyrazin-6(5H)-one]: the improvement in potency in the data set with P. falciparum turned out to be 7 fold.
On to `CC1(C)NC(=O)Cn2c1nc(-c1ccc(F)cc1)c2Nc1ccc(Cl)c(F)c1` [Compound 34, 3-(4-Chloro-3-fluorophenylamino)-2-(4-fluorophenyl)-8,8-dimethyl-7,8-dihydro imidazo[1,2-a]pyrazin-6(5H)-one], for which the “mouse microsome hepatic extraction ratio” value in [4] is 0.61. For the same molecule, in the data set “Rat snapshot PK” (PO, Wistar rat), the “AUC(0–5 h)/dose” value is 5.07 (min·μg/mL)/(mg/kg). In addition, in “Rat snapshot PK” (setting [6]), the AUC(0-t) (in general, the area under the concentration-time curve up to a stated or last time point) was found to be 2.1 µM·h and the highest level (Cmax) was 504 nM. Moreover, the EC50 with P. falciparum strain 3D7 stood at 36 ± 2 nM. Also, the “PAMPA, measured as percentage absorbed” value in “PAMPA assay” was found to be 97.1%. The concentration for a half-maximal effect (EC50) in the data set with P. falciparum strain W2 (Plasmodium falciparum, W2, read-out: P. falciparum strain EC50 W2) turned out to be 65 ± 3 nM. In the data set on Plasmodium berghei (1 × 30 mg/kg oral), the “activity (average parasitemia reduction)” value is given as 47.0% and the “survival” value came out at 6.3 days. For the same molecule, in the data set with Plasmodium berghei (1 × 100 mg/kg oral), the “activity (average parasitemia reduction)” value is reported as 97.0% and the “survival” value worked out at 6.7 days. In the data set on Plasmodium berghei (3 × 30 mg/kg oral), the “activity (average parasitemia reduction)” value came to 66.0% and the “survival” value was 7.0 days. For the same molecule, in data set [1], the Papp A→B turned out to be 3.22 ×10⁻⁶ cm/s and the Papp B→A stood at 3.35 ×10⁻⁶ cm/s. Moreover, in [3] (male, Balb/c, iv, 5 mg/kg), the AUC(0-t) was determined as 16.5 µM·h; the Vd (usually the apparent volume that relates the amount in the body to the concentration in plasma or blood) is 2.7 L/kg; the clearance (in general, a measure of how efficiently the substance is removed, as volume per time) came out at 12.5 mL/min/kg; the half-life – broadly, the time in which the quantity being followed falls by half – was 2.8 h. Besides, in data set [3] (male, Balb/c, oral, 20 mg/kg), the bioavailability (commonly the share of a dose that reaches the circulation, judged against a reference dose that is usually intravenous) was 77%. Also, in data set [3] (male, Balb/c, po, 20 mg/kg), the exposure AUC(0-t) came to 50.6 µM·h; the highest level (Cmax) was 3650 nM; the Tmax – broadly, the time at which the peak concentration occurs – was determined as 1 h; the half-life was 2.71 h.
In the case of `Cc1ccc(Nc2c(-c3ccc(F)cc3)nc3n2CCNC3(C)C)cc1` [Compound 35, 2-(4-Fluorophenyl)-8,8-dimethyl-N-p-tolyl-5,6,7,8-tetrahydroimidazo[1,2-a]pyrazin-3-amine], in the data set on P. falciparum, the EC50 is around 10 nM and the improvement in potency is around 10 fold. Further, in the data set on Caco-2, the “Caco-2 A–B” value turned out to be 15.56 cm/s ×10^6 and the “Caco-2 B–A” value was found to be 6.96 cm/s ×10^6.
In the case of “(R)-2-Amino-1-(3-(4-chloro-3-fluorophenylamino)-2-(4-fluorophenyl)-8-isopropyl-5,6-dihydroimidazo[1,2-a]pyrazin-7(8H)-yl)ethanone [Compound 20]”, the EC50 in the data set with P. falciparum strain W2 (setting [5]) was determined as 202 ± 38 nM.
Still for that read-out and setting: the same measure for “(R)-2-Amino-1-(3-(4-chloro-3-fluorophenylamino)-2-(4-fluorophenyl)-8-methyl-5,6-dihydroimidazo[1,2-a]pyrazin-7(8H)-yl)ethanone [Compound 18]”: 29 ± 3 nM.
Still for that read-out and setting: then “(S)-2-Amino-1-(3-(4-chloro-3-fluorophenylamino)-2-(4-fluorophenyl)-8-isopropyl-5,6-dihydroimidazo[1,2-a]pyrazin-7(8H)-yl)ethanone [Compound 19]”, with 470 ± 130 nM.
Take “(S)-2-Amino-1-(3-(4-chloro-3-fluorophenylamino)-2-(4-fluorophenyl)-8-methyl-5,6-dihydroimidazo[1,2-a]pyrazin-7(8H)-yl)ethanone [Compound 17]”: the loss/decrease of potency in the data set with P. falciparum came to 10 fold. Also, the 50% effective concentration (EC50) in the data set on P. falciparum strain W2 (setting [5]) was found to be 24 ± 1 nM.
